In ChEMBL document CHEMBL5104168, “Design, synthesis, and antitumor study of a series of novel 1-Oxa-4-azaspironenone derivatives” (Bioorg Med Chem Lett, 2022):

Legend:
A549 = assay: Anticancer activity against human A549 cells assessed as inhibition of cell proliferation; format: functional, cell-based
HeLa = assay: Anticancer activity against human HeLa cells assessed as inhibition of cell proliferation; format: functional, cell-based
MDA-MB-231 [1] = assay: Anticancer activity against human MDA-MB-231 cells assessed as inhibition of cell proliferation; format: functional, cell-based
[2] = Cytotoxicity against HUVEC cells assessed as inhibition of cell growth; conditions: human
MDA-MB-231 [3] = assay: Induction of apoptosis in human MDA-MB-231 cells assessed as viable cells at 10 uM by Annexin V-FITC/propidium iodide staining based flow cytometric analysis (reference value: 93.6 %); format: functional; conditions: read-out: Activity
MDA-MB-231 [4] = assay: Induction of apoptosis in human MDA-MB-231 cells assessed as dead cells at 10 uM by Annexin V-FITC/propidium iodide staining based flow cytometric analysis (reference value: 0.68 %); format: functional
Method in brief: (§1)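 MDA-MB-231 cells were cultured with compound at 10 μM. DMSO-treated cells served as the vehicle control and combretastatin A4 (10 μM) as the positive control. Cells were double-labelled with Annexin V-FITC and propidium iodide and analysed by flow cytometry. Population percentages were read from the quadrants: early-apoptotic, late-apoptotic and dead cells. Incubation time was not given.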

MDA-MB-231 [5] = assay: Induction of apoptosis in human MDA-MB-231 cells assessed as late apoptotic cells at 10 uM by Annexin V-FITC/propidium iodide staining based flow cytometric analysis (reference value: 1.02 %); format: functional; method in brief: as §1
MDA-MB-231 [6] = assay: Induction of cell cycle arrest in human MDA-MB-231 cells assessed as accumulation of cells at G2 phase at 10 uM (reference value: 16.5 %); format: functional
MDA-MB-231 [7] = assay: Induction of cell cycle arrest in human MDA-MB-231 cells assessed as accumulation of cells at G1 phase at 10 uM (reference value: 61.33 %); format: functional
MDA-MB-231 [8] = assay: Induction of cell cycle arrest in human MDA-MB-231 cells assessed as accumulation of cells at S phase at 10 uM (reference value: 21.17 %); format: functional
MDA-MB-231 [9] = assay: Induction of apoptosis in human MDA-MB-231 cells assessed as early apoptotic cells at 10 uM by Annexin V-FITC/propidium iodide staining based flow cytometric analysis (reference value: 4.66 %); format: functional; method in brief: as §1

O=C1C=CC2(OCC(=O)N2Cc2c(Cl)cccc2Cl)C2CC12 (configuration not stated)
IC50 (A549): 8830 nM | IC50 (HeLa): 1760 nM | IC50 (MDA-MB-231 [1]): 5520 nM

CCSC1=CC(=O)CC(SCC)C12OCC(=O)N2Cc1c(Cl)cccc1Cl (configuration not stated)
IC50 (A549): 9270 nM | IC50 (HeLa): 210 nM | IC50 (MDA-MB-231 [1]): 120 nM

CCSC1CC(=O)CC(SCC)C12OCC(=O)N2Cc1ccc(Cl)cc1 (configuration not stated)
IC50 (A549): > 10000 nM | IC50 (HeLa): 3920 nM | IC50 (MDA-MB-231 [1]): 260 nM

O=C1C=CC2(C=C1)OCC(=O)N2Cc1ccccc1Cl
IC50 (A549): 1050 nM | IC50 (HeLa): 360 nM | IC50 (MDA-MB-231 [1]): 70 nM

O=C1C=CC2(OCC(=O)N2Cc2ccc(Br)cc2)C2CC12 (configuration not stated)
IC50 (A549): 6090 nM | IC50 (HeLa): > 10000 nM | IC50 (MDA-MB-231 [1]): 1120 nM

O=C1C=CC2(C=C1)OCC(=O)N2Cc1ccc([N+](=O)[O-])cc1
IC50 (A549): 810 nM | IC50 (HeLa): 270 nM | IC50 (MDA-MB-231 [1]): 210 nM

COC(=O)C(C(=O)OC)C1CC(=O)C=CC12OCC(=O)N2Cc1ccc(C)cc1 (configuration not stated)
IC50 (A549): 9250 nM | IC50 (HeLa): 410 nM | IC50 (MDA-MB-231 [1]): 340 nM

O=C1C=CC2(C=C1)OCC(=O)N2Cc1cccc(Cl)c1
IC50 (A549): 3010 nM | IC50 (HeLa): 370 nM | IC50 (MDA-MB-231 [1]): 110 nM

CCSC1CC(=O)CC(SCC)C12OCC(=O)N2Cc1ccc(C)cc1 (configuration not stated)
IC50 (A549): 2300 nM | IC50 (HeLa): 2410 nM | IC50 (MDA-MB-231 [1]): 1360 nM

O=C1C=CC2(C=C1)OCC(=O)N2Cc1ccc(Cl)cc1
IC50 [2]: 44600 nM | IC50 (A549): 1290 nM | IC50 (HeLa): 410 nM | IC50 (MDA-MB-231 [1]): 110 nM

O=C1C=CC2(OCC(=O)N2Cc2ccc(Cl)cc2)C2CC12 (configuration not stated)
viability at 10 µM (MDA-MB-231 [3]): 85.4% | Activity (MDA-MB-231 [4]): 0.72% | Activity (MDA-MB-231 [5]): 3% | IC50 [2]: 83600 nM | Activity (MDA-MB-231 [6]): 27.16% | Activity (MDA-MB-231 [7]): 53.57% | IC50 (A549): 6060 nM | IC50 (HeLa): > 10000 nM | Activity (MDA-MB-231 [8]): 19.28% | Activity (MDA-MB-231 [9]): 10.9% | IC50 (MDA-MB-231 [1]): 100 nM

O=C1C=CC2(OCC(=O)N2Cc2ccc([N+](=O)[O-])cc2)C2CC12 (configuration not stated)
IC50 (A549): > 10000 nM | IC50 (HeLa): 3860 nM | IC50 (MDA-MB-231 [1]): 1200 nM

COC(=O)C(C(=O)OC)C1CC(=O)C=CC12OCC(=O)N2Cc1ccc(Cl)cc1 (configuration not stated)
IC50 (A549): 9980 nM | IC50 (HeLa): 180 nM | IC50 (MDA-MB-231 [1]): 380 nM

Cn1c(CCCC(=O)O)nc2cc(N(CCCl)CCCl)ccc21 [BENDAMUSTINE]
IC50 (HeLa): > 20000 nM

COC(=O)C(C(=O)OC)C1CC(=O)C=CC12OCC(=O)N2Cc1cccc(Cl)c1 (configuration not stated)
IC50 (A549): 260 nM | IC50 (HeLa): 340 nM | IC50 (MDA-MB-231 [1]): 250 nM

O=C1C=CC2(OCC(=O)N2Cc2cccc(Cl)c2)C2CC12 (configuration not stated)
IC50 (A549): > 10000 nM | IC50 (HeLa): 1730 nM | IC50 (MDA-MB-231 [1]): 460 nM

Cc1ccc(CN2C(=O)COC23C=CC(=O)C=C3)cc1
IC50 (A549): 260 nM | IC50 (HeLa): 200 nM | IC50 (MDA-MB-231 [1]): 100 nM

COc1ccc(/C=C\c2cc(OC)c(OC)c(OC)c2)cc1O [COMBRETASTATIN A4]
viability at 10 µM (MDA-MB-231 [3]): 77.7% | Activity (MDA-MB-231 [4]): 0.35% | Activity (MDA-MB-231 [5]): 4.81% | Activity (MDA-MB-231 [6]): 57.38% | Activity (MDA-MB-231 [7]): 10.16% | Activity (MDA-MB-231 [8]): 32.46% | Activity (MDA-MB-231 [9]): 17.2%

O=C1C=CC2(C=C1)OCC(=O)N2Cc1ccc(Br)cc1
IC50 (A549): 190 nM | IC50 (HeLa): 150 nM | IC50 (MDA-MB-231 [1]): 80 nM

O=C1C=CC2(OCC(=O)N2Cc2ccccc2Cl)C2CC12 (configuration not stated)
IC50 (A549): 660 nM | IC50 (HeLa): > 10000 nM | IC50 (MDA-MB-231 [1]): 420 nM

O=C1C=CC2(C=C1)OCC(=O)N2Cc1c(Cl)cccc1Cl
IC50 (A549): 4950 nM | IC50 (HeLa): 290 nM | IC50 (MDA-MB-231 [1]): 120 nM

COC(=O)C(C(=O)OC)C1CC(=O)C=CC12OCC(=O)N2Cc1ccc(Br)cc1 (configuration not stated)
IC50 (A549): 2550 nM | IC50 (HeLa): 1060 nM | IC50 (MDA-MB-231 [1]): 1230 nM
